Test results published in ChEMBL document CHEMBL1125678, “Quinazolineacetic acids and related analogues as aldose reductase inhibitors” (J Med Chem, 1991).

Columns and labels:
[1] = target: Aldo-keto reductase family 1 member B1 (Bos taurus) (UniProt P16116); assay: In vitro inhibition of aldose reductase in partially purified bovine lens preparation at a concentration of 4*10e -8M.
Method in brief: (§1)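 Enzyme from bovine lens, partially purified by the cited method with the final chromatographic step omitted. DL-Glyceraldehyde was the substrate. Test compounds were run in duplicate at 1×10⁻⁵, 1×10⁻⁶, 1×10⁻⁷ or 4×10⁻⁸ M. Values are % inhibition of enzymatic activity.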

[2] = test system: Rattus norvegicus; assay: In vivo inhibition of galactitol accumulation in the diaphragm of rats fed 20% galactose for 4 day at 102 mg/kg/day dose; type: functional
Method in brief: (§2)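 Male Sprague-Dawley rats (50–70 g) in groups of six were fed chow with 20% (w/w) galactose. Controls received 20% glucose instead. Test compound was mixed into the diet, and dose was calculated from actual food intake. Rats were killed by decapitation after 4 days. Result is % lowering of tissue galactitol versus galactose-fed controls, as the mean of six animals, compared by Dunnett's multiple comparison.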

[3] = test system: Rattus norvegicus; assay: (§3) In vivo inhibition of galactitol accumulation in the sciatic nerve of rats fed 20% galactose for 4 day at 95 mg/kg/day dose; NS= No Significant inhibition of polyol accumulation; type: functional, organism-based
[4] = target: Aldo-keto reductase family 1 member B1 (Bos taurus) (UniProt P16116); assay: In vitro inhibition of aldose reductase in partially purified bovine lens preparation at a concentration of 10e -5M.; details: in the assay text read “10e -6M” for “10e -5M”; method in brief: as §1
[5] = target: Aldo-keto reductase family 1 member B1 (Bos taurus) (UniProt P16116); assay: In vitro inhibition of aldose reductase in partially purified bovine lens preparation at a concentration of 10e -7M.; method in brief: as §1
[6] = test system: Rattus norvegicus; assay: In vivo inhibition of galactitol accumulation in the diaphragm of rats fed 20% galactose for 4 day at 95 mg/kg/day dose; type: functional; method in brief: as §2
[7] = test system: Rattus norvegicus; assay: In vivo inhibition of galactitol accumulation in the sciatic nerve of rats fed 20% galactose for 4 day at 95 mg/kg/day dose; type: functional
[8] = test system: Rattus norvegicus; assay: as §3; type: functional, organism-based; remark: listed apart in the source
[9] = target: Aldo-keto reductase family 1 member B1 (Bos taurus) (UniProt P16116); assay: In vitro inhibition of aldose reductase in partially purified bovine lens preparation at a concentration of 10e-6 M.; method in brief: as §1
[10] = test system: Rattus norvegicus; assay: In vivo inhibition of galactitol accumulation in the sciatic nerve of rats fed 20% galactose for 4 day at 91 mg/kg/day dose; NS = No Significant inhibition of polyol accumulation; type: functional, organism-based; method in brief: as §2
[11] = test system: Rattus norvegicus; assay: In vivo inhibition of galactitol accumulation in the diaphragm of rats fed 20% galactose for 4 day at 91 mg/kg/day dose; NS = No Significant inhibition of polyol accumulation; type: functional, organism-based; method in brief: as §2
[12] = test system: Rattus norvegicus; assay: In vivo inhibition of galactitol accumulation in the sciatic nerve of rats fed 20% galactose for 4 day at 101 mg/kg/day dose; NS = No Significant inhibition of polyol accumulation; type: functional, organism-based; method in brief: as §2
[13] = test system: Rattus norvegicus; assay: In vivo inhibition of galactitol accumulation in the diaphragm of rats fed 20% galactose for 4 day at 101 mg/kg/day dose; NS = No Significant inhibition of polyol accumulation; type: functional, organism-based; method in brief: as §2
[14] = target: Aldo-keto reductase family 1 member B1 (Bos taurus) (UniProt P16116); assay: in vitro inhibition of aldose reductase in partially purified bovine lens preparation at a concentration of 10e -6M.
[15] = target: Aldo-keto reductase family 1 member B1 (Bos taurus) (UniProt P16116); assay: In vitro inhibition of Aldose reductase in partially purified bovine lens preparation at a concentration of 10e -7M.; method in brief: as §1
[16] = target: Aldo-keto reductase family 1 member B1 (Bos taurus) (UniProt P16116); assay: In vitro inhibition of Aldose reductase in partially purified bovine lens preparation at a concentration of 4*10e -8M.; method in brief: as §1
[17] = test system: Rattus norvegicus; assay: In vivo inhibition of galactitol accumulation in the sciatic nerve of rats fed 20% galactose for 4 day at 96 mg/kg/day dose; type: functional
[18] = test system: Rattus norvegicus; assay: In vivo inhibition of galactitol accumulation in the diaphragm of rats fed 20% galactose for 4 day at 96 mg/kg/day dose; type: functional; method in brief: as §2
[19] = test system: Rattus norvegicus; assay: In vivo inhibition of galactitol accumulation in the sciatic nerve of rats fed 20% galactose for 4 day at 99 mg/kg/day dose; NS = No Significant inhibition of polyol accumulation; type: functional, organism-based
[20] = test system: Rattus norvegicus; assay: In vivo inhibition of galactitol accumulation in the diaphragm of rats fed 20% galactose for 4 day at 99 mg/kg/day dose; NS = No Significant inhibition of polyol accumulation; type: functional, organism-based; method in brief: as §2
[21] = test system: Rattus norvegicus; assay: In vivo inhibition of galactitol accumulation in the sciatic nerve of rats fed 20% galactose for 4 day at 94 mg/kg/day dose; NS = No Significant inhibition of polyol accumulation; type: functional, organism-based
[22] = test system: Rattus norvegicus; assay: In vivo inhibition of galactitol accumulation in the diaphragm of rats fed 20% galactose for 4 day at 94 mg/kg/day dose; NS = No Significant inhibition of polyol accumulation; type: functional, organism-based; method in brief: as §2
[23] = test system: Rattus norvegicus; assay: In vivo inhibition of galactitol accumulation in the diaphragm of rats fed 20% galactose for 4 day at 101 mg/kg/day dose; type: functional; method in brief: as §2
[24] = test system: Rattus norvegicus; assay: In vivo inhibition of galactitol accumulation in the sciatic nerve of rats fed 20% galactose for 4 day at 70 mg/kg/day dose; type: functional; method in brief: as §2
[25] = test system: Rattus norvegicus; assay: In vivo inhibition of galactitol accumulation in the diaphragm of rats fed 20% galactose for 4 day at 70 mg/kg/day dose; type: functional; method in brief: as §2
[26] = test system: Rattus norvegicus; assay: In vivo inhibition of galactitol accumulation in the diaphragm of rats fed 20% galactose for 4 day at 100 mg/kg/day dose; type: functional; method in brief: as §2
[27] = test system: Rattus norvegicus; assay: In vivo inhibition of galactitol accumulation in the sciatic nerve of rats fed 20% galactose for 4 day at 100 mg/kg/day dose; type: functional; method in brief: as §2
[28] = target: Aldo-keto reductase family 1 member B1 (Bos taurus) (UniProt P16116); assay: in vitro inhibition of Aldose reductase in partially purified bovine lens preparation at a concentration of 10e-6 M.
[29] = test system: Rattus norvegicus; assay: In vivo inhibition of galactitol accumulation in the sciatic nerve of rats fed 20% galactose for 4 day at 96 mg/kg/day dose; NS = No Significant inhibition of polyol accumulation; type: functional, organism-based

COc1ccc(Cn2c(=O)n(CC(=O)O)c(=O)c3cc(Br)ccc32)cc1Br
inhibition [1]: 32%
Lowering [2]: 24%
Lowering [3]: Not significant

O=C(O)Cn1c(=O)[nH]c2ccc(Br)cc2c1=O
inhibition [4]: 64%

O=C(O)Cn1c(=O)c2cc(Cl)ccc2n(Cc2ccc(Cl)c(Cl)c2)c1=O
inhibition [5]: 71%
inhibition [1]: 29%
Lowering [6]: 83%
Lowering [7]: 72%

COc1ccc(Cn2c(=O)n(CC(=O)O)c(=O)c3cc(Br)ccc32)cc1
inhibition [5]: 31%
inhibition [1]: 11%
Lowering [3]: Not significant
Lowering [8]: Not significant

O=C(O)Cn1c(C(F)(F)F)nc2ccc(Br)cc2c1=O
inhibition [5]: 23%
inhibition [9]: 45%
Lowering [10]: Not significant
Lowering [11]: Not significant

CCc1nc2ccc(Br)cc2c(=O)n1CC(=O)O
inhibition [5]: 13%
inhibition [9]: 57%
Lowering [12]: Not significant
Lowering [13]: Not significant

C=CCn1c(=O)n(CC(=O)O)c(=O)c2cc(Br)ccc21
Lowering [3]: Not significant
Lowering [8]: Not significant
inhibition [14]: 31%

O=C(O)Cn1c(=O)c2cc(Br)ccc2n(Cc2ccc(Br)cc2F)c1=O
inhibition [15]: 83%
inhibition [16]: 71%
Lowering [17]: 60%
Lowering [18]: 76%

O=C(O)Cn1c(=O)n(Cc2ccc(Cl)c(Cl)c2)c(=O)c2c3c(sc21)CCCC3
inhibition [5]: 89%
inhibition [1]: 63%
Lowering [19]: Not significant
Lowering [20]: Not significant

Cc1nc2ccc(Br)cc2c(=S)n1CC(=O)O
inhibition [5]: 54%
inhibition [9]: 88%
Lowering [21]: Not significant
Lowering [22]: Not significant

O=C(O)Cn1c(=O)c2cccc(F)c2n(Cc2ccc(Br)cc2F)c1=O
inhibition [5]: 77%
inhibition [1]: 53%
Lowering [6]: 70%
Lowering [7]: 49%

O=C(O)Cn1c2ccc([N+](=O)[O-])cc2c(=O)n1Cc1ccc(Br)cc1F
inhibition [15]: 60%
inhibition [16]: 36%
Lowering [12]: Not significant
Lowering [23]: 22%

O=C(O)CN1C(=O)c2cc(Cl)ccc2N(Cc2ccc(Br)cc2F)[S+]1[O-] (stereo not given)
inhibition [5]: 21%
inhibition [1]: 8%
Lowering [3]: Not significant
Lowering [8]: Not significant

O=C(O)Cn1c(=O)c2cc(Cl)ccc2n(Cc2ccc(Br)cc2F)c1=S
inhibition [5]: 70%
inhibition [1]: 24%
Lowering [24]: 39%
Lowering [25]: 60%

O=C(O)Cn1c(=O)c2cc([N+](=O)[O-])ccc2n(Cc2ccc(Br)cc2F)c1=O
inhibition [5]: 71%
inhibition [1]: 38%
Lowering [3]: Not significant
Lowering [8]: Not significant

COc1ccc2c(c1)c(=O)n(CC(=O)O)c(=O)n2Cc1ccc(Cl)c(Cl)c1
inhibition [5]: 85%
inhibition [1]: 49%
Lowering [26]: 70%
Lowering [27]: 63%

O=C(O)Cn1c2ccc(Cl)cc2c(=O)n1Cc1ccc(Cl)c(Cl)c1
inhibition [5]: 63%
inhibition [1]: 34%
Lowering [12]: Not significant
Lowering [13]: Not significant

O=C(O)Cn1c2ccccc2c(=O)n1Cc1ccc(Br)cc1F
inhibition [15]: 42%
inhibition [16]: 28%
Lowering [17]: 25%
Lowering [18]: 51%

O=C(O)Cn1c(=O)c2cc(Br)ccc2n(Cc2ccc(C(F)(F)F)cc2)c1=O
Lowering [3]: Not significant
Lowering [8]: Not significant
inhibition [14]: 54%

O=C(O)Cn1c(=O)c2cc(Br)ccc2n(Cc2ccc(Br)cc2)c1=O
inhibition [5]: 59%
inhibition [1]: 39%
Lowering [26]: 36%
Lowering [27]: 24%

Cn1c(=O)n(CC(=O)O)c(=O)c2cc(Cl)ccc21
inhibition [4]: 60%

O=C(O)Cn1c(=O)c2ccc(Cl)cc2n(Cc2ccc(Br)cc2F)c1=O
inhibition [5]: 76%
inhibition [1]: 55%
Lowering [6]: 74%
Lowering [7]: 42%

O=C(O)Cn1c(=O)c2cc(Br)ccc2n(C(=O)c2ccccc2)c1=O
Lowering [3]: Not significant
Lowering [8]: Not significant
inhibition [14]: 46%

O=C(O)Cn1c(=O)c2ccccc2n(-c2ccccc2)c1=O
inhibition [4]: 45%

Cc1c(C)n(Cc2ccc(Cl)c(Cl)c2)c(=O)n(CC(=O)O)c1=O
inhibition [5]: 39%
inhibition [1]: 28%
Lowering [19]: Not significant
Lowering [20]: Not significant
inhibition [14]: 83%

O=C(O)Cn1c(=O)c2cc(Br)ccc2n(Cc2ccc(F)c(F)c2)c1=O
inhibition [5]: 30%
inhibition [1]: 20%
Lowering [2]: 40%
Lowering [3]: Not significant

O=C(O)Cn1c(=O)n(Cc2ccc(Cl)c(Cl)c2)c(=S)c2cc(Cl)ccc21
inhibition [5]: 89%
inhibition [1]: 54%
Lowering [24]: 28%
Lowering [25]: 50%

O=C(O)Cn1c(=O)c2c(Cl)cccc2n(Cc2ccc(Br)cc2F)c1=O
inhibition [5]: 70%
inhibition [1]: 33%
Lowering [6]: 46%
Lowering [3]: Not significant

O=C(O)CN1CN(Cc2ccc(Cl)c(Cl)c2)C(=O)c2cc(Cl)ccc21
inhibition [5]: 87%
inhibition [1]: 54%
Lowering [3]: Not significant
Lowering [23]: 29%

O=C(O)Cn1c(=O)c2cc(Br)ccc2n(CCc2ccccc2)c1=O
inhibition [4]: 34%
Lowering [3]: Not significant
Lowering [8]: Not significant

O=C(O)Cn1c(=O)c2ccccc2n1Cc1ccc(Br)cc1F
inhibition [28]: 40%
Lowering [29]: Not significant
Lowering [18]: 24%
